Data: ChEMBL document CHEMBL1177882, “Novel bisstyryl derivatives of bakuchiol: targeting oral cavity pathogens” (2010)
In brackets after ≈: the same amount, converted by molar mass.

Columns and labels:
Streptococcus mutans [1] = assay: Antibacterial activity against Streptococcus mutans ATCC 25175 after 48 hrs by broth microdilution method; type: functional; conditions: ATCC 25175, 48 h
Actinomyces viscosus [2] = assay: Antibacterial activity against Actinomyces viscosus ATCC 15987 after 48 hrs by broth microdilution method; type: functional; conditions: ATCC 15987, 48 h
Streptococcus sanguinis [3] = assay: Antibacterial activity against Streptococcus sanguinis ATCC 10556 after 48 hrs by broth microdilution method; type: functional; conditions: ATCC 10556, 48 h
Fusobacterium nucleatum = assay: Antibacterial activity against Fusobacterium nucleatum ATCC 10953 after 48 hrs by broth microdilution method; type: functional; conditions: ATCC 10953, 48 h
Procedure, shortened: (§1)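 Broth microdilution MIC for obligate anaerobes, run in their growth media (Wilkins–Chalgren for F. nucleatum and P. intermedia; supplemented Todd Hewitt broth for P. gingivalis). Inoculum suspended in Brucella broth, final 5 × 10^6 cfu/ml. Twofold dilutions, final 0.12–128 µg/ml. Incubated anaerobically (90% N2/5% H2/5% CO2) at 37 °C for 48 h; MIC is the lowest concentration without turbidity.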

Prevotella intermedia = assay: Antibacterial activity against Prevotella intermedia ATCC 25611 after 48 hrs by broth microdilution method; type: functional; conditions: ATCC 25611, 48 h; procedure, shortened: as §1
Porphyromonas gingivalis = assay: Antibacterial activity against Porphyromonas gingivalis ATCC 33277 after 48 hrs by broth microdilution method; type: functional; conditions: ATCC 33277, 48 h; procedure, shortened: as §1
Streptococcus mutans [4] = assay: Antibacterial activity against Streptococcus mutans ATCC 25175 assessed as inhibition of biofilm formation after 18 hrs; type: functional
Procedure, shortened: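 Single-species S. mutans biofilm grown in flat-bottom polystyrene wells, BHI with 2% sucrose, 6 × 10^7 cfu/ml final, compound twofold 0.12–128 µg/ml, 18 h at 37 °C in 5% CO2. Wells rinsed with PBS pH 7.2, methanol-fixed, stained with 0.1% crystal violet, eluted in 95% ethanol, A595 read. % inhibition relative to untreated control; MBIC50 is the lowest concentration giving ≥50% inhibition.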

Streptococcus mutans [5] = assay: Ratio of compound MBIC50 to bakuchiol MBIC50 for Streptococcus mutans ATCC 25175; type: functional
Procedure, shortened: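 MBIC50 from crystal-violet S. mutans biofilm assay (BHI + 2% sucrose, 18 h, 37 °C, 5% CO2, A595 read) for each compound, divided by the bakuchiol MBIC50 from the same assay.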

Streptococcus mutans [6] = assay: Antibacterial activity against Streptococcus mutans ATCC 25175 after 24 hrs by broth microdilution method; conditions: ATCC 25175, 24 h
Actinomyces viscosus [7] = assay: Antibacterial activity against Actinomyces viscosus ATCC 15987 after 24 hrs by broth microdilution method; conditions: ATCC 15987, 24 h
Streptococcus sanguinis [8] = assay: Antibacterial activity against Streptococcus sanguinis ATCC 10556 after 24 hrs by broth microdilution method; conditions: ATCC 10556, 24 h

SMILES: CC(C)=CCC[C@](C)(/C=C/c1ccc(O)cc1)/C=C/c1ccc(F)cc1
- MBC (Streptococcus mutans [1]): 4 µg/mL (≈ 11.4 µM)
- MBC (Actinomyces viscosus [2]): 8 µg/mL (≈ 22.8 µM)
- MBC (Streptococcus sanguinis [3]): 8 µg/mL (≈ 22.8 µM)
- MBC (Fusobacterium nucleatum): > 128 µg/mL
- MIC (Fusobacterium nucleatum): > 128 µg/mL
- MBC (Prevotella intermedia): 4 µg/mL (≈ 11.4 µM)
- MIC (Prevotella intermedia): 2 µg/mL (≈ 5.71 µM)
- MBC (Porphyromonas gingivalis): 4 µg/mL (≈ 11.4 µM)
- MIC (Porphyromonas gingivalis): 2 µg/mL (≈ 5.71 µM)
- MBIC50 (Streptococcus mutans [4]): 8 µg/mL
- Ratio (Streptococcus mutans [5]): 2
- MIC (Streptococcus mutans [6]): 4 µg/mL (≈ 11.4 µM)
- MIC (Actinomyces viscosus [7]): 4 µg/mL (≈ 11.4 µM)
- MIC (Streptococcus sanguinis [8]): 4 µg/mL (≈ 11.4 µM)
